Rows were chosen to be rich in hits. Some 1.8% of all compounds tested hit in one or more screens of this group.
NR2E3 ag-1: inhibitors of NR2E3-RetCOR corepressor binding, primary screen, NR2E3 agonist project, biochemical, TR-FRET, GST-NR2E3, biotin-RetCOR; 1536-well; Photoreceptor-specific nuclear receptor (Homo sapiens), Q9Y5X4; inhibition of corepressor binding, % at 4.78 µM; 0.12% of 320,000 active; AID 2300, 2010;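 active means percent inhibition above the cutoff of mean plus 3 SD of all tested compounds, set per screening campaign, cut at about 20% in these data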;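 further: 0% = DMSO wells and 100% = biotin wells as full block of FRET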
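system = GST-tagged NR2E3 plus biotinylated RetCOR corepressor | input = 1.35 nM GST-NR2E3 | also added = 7 nM biotin-RetCOR | schedule = 5 h incubation at 4 °C | measured by = TR-FRET with europium anti-GST and streptavidin-D2, 340 nm excitation | read-out = percent loss of FRET ratio relative to control wells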
PG9 Ab binder: binders of HIV-1 gp120 antibody PG9, primary screen, biochemical, TR-FRET. TR-FRET gp120-PG9 antibody binding. inhibition, % at 6.7 µM. HIV-1 gp120 / PG9 antibody interaction. 0.43% of 360,000 active; in the data active means inhibition above about 8.5%
NR2E3 ag-2: NR2E3 agonists in two-hybrid cells, primary screen, cell-based, luminescence, CHO-S, Gal4-NCOR/VP16-NR2E3 | Photoreceptor-specific nuclear receptor (Homo sapiens), Q9Y5X4 | luciferase | inhibition of corepressor binding, % at 3.98 µM | 0.35% of 360,000 active | AID 602229, 2012;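 active means inhibition above the mean of all tested compounds plus 3 SD, cut at about 70% in these data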;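 further: 0% = DMSO with NR2E3 transfected cells and 100% = cells lacking NR2E3 construct; higher means lower luciferase signal from less NR2E3 corepressor binding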
GalR3 antag: GalR3 antagonists in HEK293 cells, primary screen, cell-based, fluorescence readout | HEK293 GalR3-CNG cAMP membrane potential fluorescence; galR3 body fused to GalR1 C-terminus | Galanin receptor type 3 (Homo sapiens), O60755 | inhibition, % at 3 µM | 0.44% of 360,000 active | AID 651719, 2012;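 active means inhibition above the screen-wide average plus 3 SD, cut at about 13% in these data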;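 further: forskolin and galanin both at EC90 stimulate the cells; cAMP rise reported by CNG channel membrane potential dye signal; 0% = forskolin plus galanin with DMSO and 100% = forskolin alone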
Rev-erbA mod: modulators of Rev-erb alpha DNA binding, primary screen, biochemical, FITC-DNA, fluorescence polarization, uHTS; Rev-erbα–FITC-DNA binding, 90 min; 0.79% of 370,000 active; Nuclear receptor subfamily 1 group D member 1 (Homo sapiens), P20393; activity, % at 10 µM; AID 1259318, 2017;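 active means activity above about 14%, limit read from the data; passing the limit was not always enough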;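 further: 0% = DMSO wells with 35 nM protein and 100% = DMSO wells with 750 nM protein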
Target sequence (P20393 whole entry, looked up): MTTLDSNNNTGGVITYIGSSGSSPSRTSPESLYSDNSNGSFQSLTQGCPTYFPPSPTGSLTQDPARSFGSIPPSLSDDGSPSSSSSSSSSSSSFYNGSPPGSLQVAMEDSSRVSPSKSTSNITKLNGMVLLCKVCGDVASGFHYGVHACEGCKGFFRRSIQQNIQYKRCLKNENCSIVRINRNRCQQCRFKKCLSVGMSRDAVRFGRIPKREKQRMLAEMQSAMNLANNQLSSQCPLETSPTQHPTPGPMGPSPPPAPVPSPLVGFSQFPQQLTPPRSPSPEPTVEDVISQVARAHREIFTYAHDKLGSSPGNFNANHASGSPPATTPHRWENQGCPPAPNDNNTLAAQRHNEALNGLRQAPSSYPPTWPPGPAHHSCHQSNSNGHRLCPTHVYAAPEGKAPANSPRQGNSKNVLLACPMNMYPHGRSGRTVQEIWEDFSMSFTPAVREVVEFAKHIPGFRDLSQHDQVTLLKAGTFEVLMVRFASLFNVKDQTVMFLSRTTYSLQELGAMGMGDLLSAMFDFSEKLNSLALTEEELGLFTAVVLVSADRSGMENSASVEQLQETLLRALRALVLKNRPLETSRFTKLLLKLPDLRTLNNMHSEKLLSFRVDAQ
GalR3 antag conf: GalR3 antagonist hit confirmation, cell-based, fluorescence, triplicate; shares compounds with GalR3 antag; HEK293 GalR3 CNG cAMP biosensor, membrane potential fluorescence; galR3 fused to GalR1 carboxy tail; challenged with forskolin and galanin at EC90; inhibition, % at 3 µM; 59% of 1,600 active;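 active means inhibition above the primary screen's cutoff, the mean inhibition of all screened compounds plus 3 SD, cut at about 13% in these data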;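 further: 0% = forskolin plus galanin and 100% = forskolin alone with DMSO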
CNG parental: nonspecific cAMP agonists in parental HEK-CNG cells, counter-screen for GalR3 antagonist project, cell-based, fluorescence, high throughput; shares compounds with GalR3 antag; 10% of 1,600 active; activation, % at 3 µM; HEK293-CNG parental cells, cAMP membrane potential fluorescence; normalised: DMSO wells 0%, forskolin wells 100%; in the data active means activation above about 1.3%
The depositor's hits bear a star; . = not tested or not shown.

SMILES	NR2E3 ag-1	PG9 Ab binder	NR2E3 ag-2	GalR3 antag	Rev-erbA mod	GalR3 antag conf	CNG parental
Cc1cc(C(=O)Nc2ccc(F)cc2)n(-c2ccccc2)n1	.	.	.	.	10	.	.
Cc1ccc(S(=O)(=O)N2CCN(C(=O)COC(=O)CCOc3ccc(C(C)(C)C)cc3)CC2)cc1	2	-1	-15	20*	1	20*	-1
CC(=O)OCC(=O)Nc1ccc([N+](=O)[O-])cc1Cl	2	-3	-21	-3	-7	.	.
CCN(CC)c1ccc(Nc2cc3n(c(=O)n2)CCc2cc(OC)c(OC)cc2-3)cc1	-4	-22	31	47*	3	64*	0
CCOc1ccc(C2=Nn3c(nnc3-c3ccccc3OC)SC2)cc1	-1	0	25	22*	1	45*	2.2*
CC(=O)N1c2ccc(S(=O)(=O)NCC3CCC(C(=O)Nc4cccc(C)n4)CC3)cc2CC1C (stereo unspecified)	-3	-1	31	24*	3	11	0
Cc1ccc(NC2c3ccccc3C(=O)N2c2cccnc2)cc1 (stereo unspecified)	0	-2	2	-1	-1	.	.
CC(C)CN(C(=O)CN1CCN(S(=O)(=O)c2ccc3ccccc3c2)CC1)c1c(N)n(CC(C)C)c(=O)[nH]c1=O	0	-2	3	18*	-7	-4	0
CCN(CC)c1ccc2cc(C(N)=O)c(=O)oc2c1	4	-2	-20	-7	9	.	.
O=c1[nH]cccc1-c1nc2ccccc2n1Cc1ccc(F)cc1	-2	0	-3	87*	-7	-3	-1
CCOc1ccc(NC(=O)c2ccc(CN3CCc4ccccc4C3)cc2)cc1	6	-4	-34	103*	1	108*	0
CCC(=O)Nc1cccc(NC(=S)NC(=O)c2ccccc2)c1	-2	-4	-29	-7	-5	.	.
O=C(NS(=O)(=O)N1CCCC1)C1=C(N2CCCC2)COC1=O	3	0	-54	.	-6	0	0
CC(C)Cc1ccc(CN2CCCC(NC(=O)c3ccnn3C)C2)cc1 (stereo unspecified)	-3	-2	-7	32*	-1	0	0
Oc1cc2c(c(Cl)c1O)CCNCC2c1ccccc1 (stereo unspecified)	3	-2	-28	26*	-2	32*	1
CCN1Cc2nnn(Cc3ccccc3)c2-c2ccccc2S1(=O)=O	.	.	.	.	9	.	.
Cn1ccnc1CN1CCC[C@]2(CC[C@H](CCC#N)O2)C1	.	.	.	.	4	.	.
COCCn1c(SCCCC(=O)c2ccc(Br)cc2)nnc1-c1ccncc1	0	1	40	18*	-4	38*	0
CNCC[C@@H](Oc1ccccc1)c1ccccc1	.	.	.	.	-7	.	.
O=S(=O)(NCc1csc(-c2cccnc2)n1)c1cccs1	-2	-1	-11	.	-1	.	.
COCCN1Cc2cccc(C(=O)Nc3cc(OC)ccc3OC)c2C1=O	4	0	-3	45*	0	52*	0
CC(O)CN(CC(C)O)c1ccc2c(c1)Cc1cc([N+](=O)[O-])ccc1-2 (stereo unspecified)	.	-16	-72	13*	16	27*	1.4*
Cc1nc2cc(C(=O)N3CCN(C(=O)C(C)(C)C)CC3)ccc2n1C1CCCC1	.	.	.	.	-5	.	.
C#C[C@]1(OC(C)=O)CCC2C3CCC4=C/C(=N/O)CCC4C3CC[C@@]21CC (stereo partly specified)	.	.	.	.	8	.	.
CCCCCCCCn1c2c(c(=N)c3ccccc31)CCC2	.	1	28	44*	0	62*	11*
SMILES	NR2E3 ag-1	PG9 Ab binder	NR2E3 ag-2	GalR3 antag	Rev-erbA mod	GalR3 antag conf	CNG parental
COc1ccc(/C=C2\OC(=O)c3c(OC)cccc32)cc1OC	5	1	-150	62*	9	20*	0
CC1CCN(c2ccc(C(=O)O)cc2NS(=O)(=O)c2ccc(Cl)s2)CC1	.	.	.	.	1	.	.
COc1ccc(-c2cc(CNC(=O)CN3CCN(C)CC3)on2)cc1	0	0	-15	13*	3	-5	0
COc1cccc(C2C3=C(CC(C)(C)CC3=O)Nc3cc(OC)c(OC)cc32)c1 (stereo unspecified)	0	0	1	15*	-1	23*	0
COc1cccc(-n2nnnc2SCC(=O)Nc2ccccc2OC)c1	1	0	15	-10	-5	.	.
COc1ccccc1Oc1ccc2c(c1)C(=O)N(c1cccc3ncccc13)C2=O	.	-2	32	58*	-6	46*	-1
COc1ccc(S[C@]2(C(=O)N(C)C)CC(=O)N(c3ccsc3)[C@@H]2c2ccc(OC)cc2)cc1	.	.	.	.	0	.	.
COc1cc(/C=C/c2ccc3cccc([N+](=O)[O-])c3n2)ccc1OCC(=O)O	-4	-2	-13	67*	0	66*	0
CCc1ccc(-c2cc(C(=O)NN3CCOCC3)c3ccccc3n2)s1	2	1	-20	-2	8	.	.
Cc1cnc(C=O)c2cccc([N+](=O)[O-])c12	.	1	-18	34*	1	14*	0
Cn1c(SCC(=O)NCC2CCCO2)ncc(C(=O)Nc2ccc(F)cc2)c1=O (stereo unspecified)	1	0	-12	-3	0	.	.

Compound activity from PubChem BioAssay.
